# Experimental data of several laboratories.
# Compare with care: the assays were run in different laboratories. pIC50: −log10 of the molar value.
# Cell line: K562
# Observed: cell growth or viability
Structure (SMILES),technique,concentration,time,measurement,value
COc1ccc(C(=O)/C=C/c2ccc3c(c2)OCCO3)cc1S(N)(=O)=O,SRB,10 µM,,inhibition,83%
COc1ccc2nccc(N3CCc4c(cc(Cn5ccnc5)cc4-c4cn(C)nc4C(F)(F)F)C3=O)c2c1,ATP luminescence,,5 days,GI50,13000 nM
CCCCCCCCC1=CC2C=CC=CC1C2C1CCCCC1=O (centres unmarked),flow cytometry,,,pIC50,7.39
COc1cccc(Oc2ccccc2NC(=O)CNC(=O)c2cccc3ccccc23)c1,SRB,,48 h,GI50,129 nM
CNC(=O)c1cc(OC)cc2c(N3CCc4c(cc(Cn5ccnc5)cc4-c4cn(C)nc4C(F)(F)F)C3=O)ccnc12,ATP luminescence,,5 days,GI50,9700 nM
COc1ccc(C(=O)/C=C/c2cccc3ccccc23)cc1S(N)(=O)=O,SRB,,48 h,GI50,1700 nM
COc1ccccc1S(=O)(=O)Nc1ccc2c(c1)CN(C)C(=O)N2,ATP luminescence,,,GI50,> 20000 nM
COC(=O)CCC1=CC2C=CC=CC1C2C1CCCCC1=O (centres unmarked),flow cytometry,,,pIC50,7.21
